# Laboratory results taken from ChEMBL document CHEMBL4002575, “Progress in the development of β-lactams as N-Acylethanolamine Acid Amidase (NAAA) inhibitors: Synthesis and SAR study of new, potent N-O-substituted derivatives” (Eur J Med Chem, 2017).
# pIC50: −log10 of the molar value. The source made the active and inactive calls. No cut-off for these calls is given here.
# Columns and labels:
# [1] = molecular target: T1, N-acylethanolamine-hydrolyzing acid amidase (Homo sapiens, UniProt Q02083); test: Inhibition of recombinant human spleen NAAA expressed in HEK293 cells using PAMCA as substrate preincubated for 10 mins followed by substrate addition measured after 50 mins by fluorescence assay
# T1 sequence (Q02083 whole entry): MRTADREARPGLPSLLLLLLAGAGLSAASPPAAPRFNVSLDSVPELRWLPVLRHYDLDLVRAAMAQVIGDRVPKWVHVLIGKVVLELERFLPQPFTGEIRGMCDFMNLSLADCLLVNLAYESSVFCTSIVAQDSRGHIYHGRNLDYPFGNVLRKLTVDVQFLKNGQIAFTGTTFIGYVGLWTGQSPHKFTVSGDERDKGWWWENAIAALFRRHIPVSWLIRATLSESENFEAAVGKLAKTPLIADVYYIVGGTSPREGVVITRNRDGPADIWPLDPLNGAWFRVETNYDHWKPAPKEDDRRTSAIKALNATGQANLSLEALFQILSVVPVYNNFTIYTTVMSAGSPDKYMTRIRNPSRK
# Rattus norvegicus = test: Oral bioavailability in Sprague-Dawley rat at 10 mg/kg after 15 to 1440 mins by UPLC/MS analysis; assay type: ADME, organism-based; conditions: in vivo
# [2] = Half life in mouse plasma at 2 uM after 2 hrs by LC/MS-MS method; assay type: ADME, cell-free
# [3] = molecular target: T2, Acid ceramidase (Homo sapiens) (UniProt Q13510); test: Inhibition of human acid ceramidase expressed in HEK293 cells at 50 uM using N-[(1S,2R)-2-hydroxy-1-(hydroxymethyl)-4-(2-oxochromen-7-yl)-oxybutyl]dodecanamide as substrate preincubated for 10 mins followed by substrate addition measured after 3 hrs by fluorescence assay relative to control; assay type: cell-based
# T2 sequence (whole entry): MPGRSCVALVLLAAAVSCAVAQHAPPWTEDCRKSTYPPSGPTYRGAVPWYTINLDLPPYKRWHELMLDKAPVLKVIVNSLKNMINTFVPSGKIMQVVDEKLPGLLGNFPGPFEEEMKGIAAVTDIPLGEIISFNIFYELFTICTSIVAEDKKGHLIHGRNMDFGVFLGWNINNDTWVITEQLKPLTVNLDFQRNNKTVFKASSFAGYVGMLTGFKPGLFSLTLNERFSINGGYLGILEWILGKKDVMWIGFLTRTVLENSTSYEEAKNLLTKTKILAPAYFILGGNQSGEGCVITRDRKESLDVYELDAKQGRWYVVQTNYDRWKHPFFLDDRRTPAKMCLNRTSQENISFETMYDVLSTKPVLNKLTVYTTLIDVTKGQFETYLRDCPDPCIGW
# Summary of the method: (§1)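 Human acid ceramidase fluorogenic assay. IC50 taken as the mean of three determinations.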
# [4] = Apparent half life in PBS at pH 7.4 at 1 uM at 37 degC after 24 hrs in presence of 10% MeCN by UPLC-MS method; assay type: physicochemical; conditions: read-out: t1/2(app)
# Summary of the method: (§2)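 Compound incubated 24 h at 37 °C in 0.01 M PBS, pH 7.4, containing 10% MeCN.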
# [5] = Chemical stability in PBS at pH 7.4 assessed as parent compound remaining at 1 uM at 37 degC after 24 hrs in presence of 10% MeCN by UPLC-MS method; assay type: physicochemical; conditions: read-out: Stability; summary of the method: as §2
# [6] = Half life in rat plasma at 2 uM after 2 hrs by LC/MS-MS method; assay type: ADME, cell-free
# [7] = molecular target: T3, Fatty-acid amide hydrolase 1 (Homo sapiens) (UniProt O00519); test: Inhibition of human FAAH1 expressed in HEK293 cells at 10 uM using [3H]anandamide as substrate preincubated for 10 mins followed by substrate addition measured after 30 mins by liquid scintillation counting method relative to control
# T3 sequence (whole entry): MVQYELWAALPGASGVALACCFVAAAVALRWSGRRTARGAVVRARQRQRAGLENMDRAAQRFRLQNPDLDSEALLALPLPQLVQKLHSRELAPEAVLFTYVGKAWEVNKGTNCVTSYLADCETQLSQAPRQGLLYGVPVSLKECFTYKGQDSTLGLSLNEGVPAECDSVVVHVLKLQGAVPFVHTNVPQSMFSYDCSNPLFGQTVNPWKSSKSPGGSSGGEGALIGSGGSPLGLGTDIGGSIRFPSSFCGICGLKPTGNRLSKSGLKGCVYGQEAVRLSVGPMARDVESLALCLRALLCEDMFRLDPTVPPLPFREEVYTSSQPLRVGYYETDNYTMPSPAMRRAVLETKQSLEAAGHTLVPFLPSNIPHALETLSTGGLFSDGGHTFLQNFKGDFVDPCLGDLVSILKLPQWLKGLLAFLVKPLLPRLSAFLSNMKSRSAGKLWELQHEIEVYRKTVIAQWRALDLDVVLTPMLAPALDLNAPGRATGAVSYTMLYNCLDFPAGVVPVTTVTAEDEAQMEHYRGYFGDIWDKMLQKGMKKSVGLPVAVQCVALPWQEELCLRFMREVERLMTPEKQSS
# Acid ceramidase = molecular target: T4, Acid ceramidase (Homo sapiens, UniProt Q13510); test: Inhibition of human acid ceramidase expressed in HEK293 cells using N-[(1S,2R)-2-hydroxy-1-(hydroxymethyl)-4-(2-oxochromen-7-yl)-oxybutyl]dodecanamide as substrate preincubated for 10 mins followed by substrate addition measured after 3 hrs by fluorescence assay; assay type: cell-based; summary of the method: as §1
# T4 sequence (Q13510 whole entry): T2 sequence (whole entry)
# Mus musculus [8] = test: Antiinflammatory activity in CD1 mouse assessed as inhibition of carrageenan-induced paw edema at 0.5 to 50 ug/paw administered intraplantarly post carrageenan challenge measured over 2 to 48 hrs by plethysmometer; assay type: functional
# Summary of the method: (§3)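 Male CD1 mice (25-30 g). Paw edema induced by λ-carrageenan (1% w/v in sterile water, 50 µl) injected into the left hind paw. A fresh suspension in 80% sterile saline/10% PEG-400/10% Tween 80 (10 µl per animal) was given by intraplantar injection just after carrageenan, as a single dose of 0.5–50 µg/paw. Edema was read by plethysmometer and heat hyperalgesia by behavioural test, both blind.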
# Mus musculus [9] = test: Analgesic activity in CD1 mouse assessed as inhibition of carrageenan-induced heat hyperalgesia at 0.5 to 50 ug/paw administered intraplantarly post carrageenan challenge measured over 2 to 48 hrs; assay type: functional; summary of the method: as §3
# Homo sapiens = species on record: Homo sapiens; test: Selectivity ratio of IC50 for human acid ceramidase to IC50 for recombinant human spleen NAAA
# Summary of the method: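 Ratio of h-AC IC50 to h-NAAA IC50, each the mean of three determinations in fluorogenic assays. The NAAA was recombinant human enzyme overexpressed in HEK293 cells, purified, then activated for 3 h at 37 °C at pH 4.5 (phosphate/citrate, 3 mM DTT, 0.1% Triton X-100). The NAAA substrate was PAMCA (hexadecanamide of 7-amino-4-methylcoumarin).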
pIC50 [1],half-life at 2 µM [2] [min],half-life at 1 µM [4] [min],half-life at 2 µM [6] [min],inhibition [7] [%],SMILES,also measured
7.80,–,–,–,–,CON1C[C@H](NC(=O)OCCCCC2CCCCC2)C1=O,–
7.25,–,–,–,–,CON1C[C@@H](NC(=O)OCCCCC2CCCCC2)C1=O,–
–,130,–,–,–,CCCCCCCCC(=O)N[C@H]1CNC1=O,F (Rattus norvegicus): 67%
< 4.30,–,–,–,–,C[C@H]1[C@H](NC(=O)OCCCCC2CCCCC2)C(=O)N1OC(C)(C)C,–
5.14,–,–,–,–,COC(=O)N1C[C@H](NC(=O)OCCCCC2CCCCC2)C1=O,–
–,< 5,> 1440,< 5,> 50,CON1C(=O)[C@@H](NC(=O)OCCCCC2CCCCC2)[C@@H]1C,"inhibition [3]: > 50%; remaining at 24 h, 1 µM [5]: 97%"
5.70,–,–,–,–,CN1C[C@H](NC(=O)OCCCCC2CCCCC2)C1=O,–
–,< 5,727,< 5,> 50,C[C@H]1[C@H](NC(=O)OCCCCC2CCCCC2)C(=O)N1Oc1ccc(S(C)(=O)=O)cc1,pIC50 (Acid ceramidase): 5.69; inhibition (Mus musculus [8]): Active; inhibition (Mus musculus [9]): Active
–,< 5,> 1440,< 5,> 50,C[C@H]1[C@H](NC(=O)OCCCCC2CCCCC2)C(=O)N1OCCCS(C)(=O)=O,"inhibition [3]: > 50%; remaining at 24 h, 1 µM [5]: 67%; Ratio IC50 (Homo sapiens): > 1000"
< 4.30,–,–,–,–,CC(=O)N1C[C@H](NC(=O)OCCCCC2CCCCC2)C1=O,–
–,< 5,> 1440,< 5,> 50,C[C@H]1[C@H](NC(=O)OCCCCC2CCCCC2)C(=O)N1Oc1ccccc1,"pIC50 (Acid ceramidase): 6.52; remaining at 24 h, 1 µM [5]: 63%; Ratio IC50 (Homo sapiens): 13"
